# Published values pooled from the literature.
# Lines come from different studies, so protocols differ.
# Target: Macrophage-stimulating protein receptor (MST1R, Homo sapiens, UniProt Q04912)
SMILES,effect on,method,tested at,remaining binding
Cc1nc(N2CC[C@@H](O)C2)ncc1-c1cc(C(F)(F)F)cc2[nH]ncc12,cell-free assay,competition with immobilised ligand,1 µM,100%
C=CC(=O)N1CCC(C(=O)NCC(=O)N2CCN(c3nc(-c4cnc(N)nc4C(F)F)nc(N4CCOCC4)n3)CC2)CC1,binding,competition with immobilised ligand,1 µM,100%
CS(=O)(=O)c1cc(C2(NC(=O)c3cncc4c3cnn4-c3ccc(F)cc3)CC2)ccn1,cell-free assay,competition with immobilised ligand,1 µM,83%
N[C@H]1CCN(c2nccc(-c3cnn4ncccc34)n2)C1,binding,,1 µM,82%
C[C@@]1(Cc2ccc(C#N)cc2)C(=O)N(c2cc(Cl)cc(Cl)c2)c2ncc(C(=O)NC3(c4nc(C5CCC5)no4)CC3)n21,cell-free assay,competition with immobilised ligand,1 µM,100%
C[C@H]1CCN(c2nccc(-c3cnn4ncccc34)n2)C1,binding,,1 µM,93%
NS(=O)(=O)c1cc(NC(=O)Cc2ccccc2)ccc1Oc1cccc(Cl)c1,cell-free assay,competition with immobilised ligand,1 µM,97%
CN(c1nccc(-c2cnn3ncccc23)n1)C1CC1,binding,,1 µM,100%
O=C(Nc1c[nH]nc1C(=O)NC1CCNCC1)c1cc(F)cc(F)c1,binding,competition with immobilised ligand,1 µM,100%
CNC(=O)[C@@H]1CC[C@@H](n2c(-c3ccc4cnccc4c3)nc3ccc(C(=O)NCc4cccc(C(N)=O)c4)cc32)C1,binding,competition with immobilised ligand,1 µM,87%
O=C(NCCCN1CCOCC1)c1ccc(Nc2nccc(-c3cc4ccccc4s3)n2)cc1,binding,competition with immobilised ligand,1 µM,100%
Cc1cnn2ncc(-c3ccnc(N(C)C)n3)c2c1,binding,,1 µM,71%
c1ccc(N2CCN(Cc3nc4ccccc4[nH]3)CC2)nc1,cell-free assay,competition with immobilised ligand,1 µM,100%
c1cncc(-c2cccc(Nc3nccc(NC4CCCCC4)n3)c2)c1,binding,competition with immobilised ligand,10 µM,78%
COc1ncc2cc3ccccc3nc2c1C#N,cell-free assay,competition with immobilised ligand,5 µM,100%
CN(C)c1nccc(-c2cnn3ncccc23)n1,binding,,1 µM,100%
O=C(Nc1cccnn1)N1CC(C/C=C/c2cncc(Oc3ccc(C(F)(F)F)cn3)n2)C1,cell-free assay,competition with immobilised ligand,1 µM,100%
Cc1cnc(Nc2ccc(C(=O)N3CCC(N4CCCC4)CC3)cc2)nc1-c1cc2ccccc2s1,binding,competition with immobilised ligand,1 µM,83%
COc1cnc(Nc2cccc(S(N)(=O)=O)c2)nc1N1CCN(c2ccccc2)CC1,binding,competition with immobilised ligand,1 µM,99%
CC1CCCN1c1nccc(-c2cnn3ncccc23)n1 (stereo not drawn),binding,,1 µM,100%
O=C(c1ccc(Nc2nccc(-c3cc4ccccc4s3)n2)cc1)N1CCC(N2CCCC2)CC1,binding,competition with immobilised ligand,1 µM,88%
